Experimental data from ChEMBL document CHEMBL1123716, “Synthesis and tumor uptake of 5-halo-1-(2'-fluoro-2'-deoxy-beta-D-ribofuranosyl)[2-14C]uracils” (J Med Chem, 1987).

Assays:
Conditions in all cases: in vivo
Mus musculus [1] = test: Tissue distribution in BDF1 female mice bearing an implanted lewis lung tumor after intravenous injection in lung at 0.5 h.; type: ADME, organism-based
How it was run: (§1)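 Female BDF₁ mice (18–20 g) carrying transplanted Lewis lung tumor received 23–193 kBq of the [2-¹⁴C]-labeled nucleoside in normal saline via tail vein. The compound was stored as a dry film and reconstituted just before use. Animals were killed at set times, and tissue ¹⁴C was measured by combustion and liquid scintillation. Values are mean ± SD % injected dose per gram of wet tissue, n = 6.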

Mus musculus [2] = test: Tissue distribution in BDF1 female mice bearing an implanted lewis lung tumor after intravenous injection in bone at 24 h.; type: ADME, organism-based
How it was run: (§2)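 Female BDF1 mice (18–20 g) with implanted Lewis lung tumor received the 2-14C compound by tail vein, 23–193 kBq in normal saline, reconstituted from a dry film just before use. Animals were killed at set times and tissues taken for 14C counting by combustion and liquid scintillation. Values are percent injected dose per gram wet tissue, mean ± standard deviation, six animals.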

Mus musculus [3] = test: Tissue distribution in BDF1 female mice bearing an implanted lewis lung tumor after intravenous injection in lung at 1 h.; type: ADME, organism-based; how it was run: as §1
Mus musculus [4] = test: Tissue distribution in BDF1 female mice bearing an implanted lewis lung tumor after intravenous injection in lung at 2 h.; type: ADME, organism-based; how it was run: as §1
Mus musculus [5] = test: Tissue distribution in BDF1 female mice bearing an implanted lewis lung tumor after intravenous injection in muscle at 1 h.; type: ADME, organism-based; how it was run: as §1
Mus musculus [6] = test: Tissue distribution in BDF1 female mice bearing an implanted lewis lung tumor after intravenous injection in skin at 0.5 h.; type: ADME, organism-based, Skin of body; how it was run: as §1
Mus musculus [7] = test: Tissue distribution in BDF1 female mice bearing an implanted lewis lung tumor after intravenous injection in skin at 1 h.; type: ADME, organism-based, Skin of body; how it was run: as §1
Mus musculus [8] = test: Tissue distribution in BDF1 female mice bearing an implanted lewis lung tumor after intravenous injection in skin at 8 h.; type: ADME, organism-based, Skin of body; how it was run: as §1
Mus musculus [9] = test: Tissue distribution in BDF1 female mice bearing an implanted lewis lung tumor after intravenous injection in spleen at 0.5 h.; type: ADME, organism-based; how it was run: as §1
Mus musculus [10] = test: Tissue distribution in BDF1 female mice bearing an implanted lewis lung tumor after intravenous injection in git(Section of intestine) at 0.25 h.; type: ADME, organism-based; how it was run: as §2
Mus musculus [11] = test: Tissue distribution in BDF1 female mice bearing an implanted lewis lung tumor after intravenous injection in bone at 0.5 h.; type: ADME, organism-based; how it was run: as §2
Mus musculus [12] = test: Tissue distribution in BDF1 female mice bearing an implanted lewis lung tumor after intravenous injection in bone at 1 h.; type: ADME, organism-based; how it was run: as §2
Mus musculus [13] = test: Tissue distribution in BDF1 female mice bearing an implanted lewis lung tumor after intravenous injection in git(Section of intestine) at 4 h.; type: ADME, organism-based; how it was run: as §2
Mus musculus [14] = test: Tissue distribution in BDF1 female mice bearing an implanted lewis lung tumor after intravenous injection in git(Section of intestine) at 8 h.; type: ADME, organism-based; how it was run: as §2
Mus musculus [15] = test: Tissue distribution in BDF1 female mice bearing an implanted lewis lung tumor after intravenous injection in heart at 0.5 h.; type: ADME, organism-based; how it was run: as §2
Mus musculus [16] = test: Tissue distribution in BDF1 female mice bearing an implanted lewis lung tumor after intravenous injection in heart at 1 h.; type: ADME, organism-based; how it was run: as §2
Mus musculus [17] = test: Tissue distribution in BDF1 female mice bearing an implanted lewis lung tumor after intravenous injection in heart at 2 h.; type: ADME, organism-based; how it was run: as §2
Mus musculus [18] = test: Tissue distribution in BDF1 female mice bearing an implanted lewis lung tumor after intravenous injection in heart at 24 h.; type: ADME, organism-based; how it was run: as §2
Mus musculus [19] = test: Tissue distribution in BDF1 female mice bearing an implanted lewis lung tumor after intravenous injection in heart at 4 h.; type: ADME, organism-based; how it was run: as §2
Mus musculus [20] = test: Tissue distribution in BDF1 female mice bearing an implanted lewis lung tumor after intravenous injection in heart at 8 h.; type: ADME, organism-based; how it was run: as §2
Mus musculus [21] = test: Tissue distribution in BDF1 female mice bearing an implanted lewis lung tumor after intravenous injection in kidney at 2 h.; type: ADME, organism-based; how it was run: as §2
Mus musculus [22] = test: Tissue distribution in BDF1 female mice bearing an implanted lewis lung tumor after intravenous injection in liver at 0.5 h.; type: ADME, organism-based; how it was run: as §1
Mus musculus [23] = test: Tissue distribution in BDF1 female mice bearing an implanted lewis lung tumor after intravenous injection in liver at 24 h.; type: ADME, organism-based; how it was run: as §1
Mus musculus [24] = test: Tissue distribution in BDF1 female mice bearing an implanted lewis lung tumor after intravenous injection in blood at 0.25 h; type: ADME, organism-based; how it was run: as §2
Mus musculus [25] = test: Tissue distribution in BDF1 female mice bearing an implanted lewis lung tumor after intravenous injection in blood at 0.5 h.; type: ADME, organism-based; how it was run: as §2
Mus musculus [26] = test: Tissue distribution in BDF1 female mice bearing an implanted lewis lung tumor after intravenous injection in blood at 1 h.; type: ADME, organism-based; how it was run: as §2
Mus musculus [27] = test: Tissue distribution in BDF1 female mice bearing an implanted lewis lung tumor after intravenous injection in blood at 4 h.; type: ADME, organism-based; how it was run: as §2
Mus musculus [28] = test: Tissue distribution in BDF1 female mice bearing an implanted lewis lung tumor after intravenous injection in blood at 8 h.; type: ADME, organism-based; how it was run: as §2
Mus musculus [29] = test: Tissue distribution in BDF1 female mice bearing an implanted lewis lung tumor after intravenous injection in spleen at 1 h.; type: ADME, organism-based; how it was run: as §1
Mus musculus [30] = test: Tissue distribution in BDF1 female mice bearing an implanted lewis lung tumor after intravenous injection in spleen at 2 h.; type: ADME, organism-based; how it was run: as §1
Mus musculus [31] = test: Tissue distribution in BDF1 female mice bearing an implanted lewis lung tumor after intravenous injection in spleen at 24 h.; type: ADME, organism-based; how it was run: as §1
Mus musculus [32] = test: Tissue distribution in BDF1 female mice bearing an implanted lewis lung tumor after intravenous injection in spleen at 8 h.; type: ADME, organism-based; how it was run: as §1
Mus musculus [33] = test: Tissue distribution in BDF1 female mice bearing an implanted lewis lung tumor after intravenous injection in stomach at 1 h.; type: ADME, organism-based; how it was run: as §1
Mus musculus [34] = test: Tissue distribution in BDF1 female mice bearing an implanted lewis lung tumor after intravenous injection in stomach at 24 h.; type: ADME, organism-based; how it was run: as §1
Mus musculus [35] = test: Tissue distribution in BDF1 female mice bearing an implanted lewis lung tumor after intravenous injection in stomach at 4 h.; type: ADME, organism-based; how it was run: as §1
Mus musculus [36] = test: Tissue distribution in BDF1 female mice bearing an implanted lewis lung tumor after intravenous injection in stomach at 8 h.; type: ADME, organism-based
How it was run: (§3)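 Female BDF1 mice (18–20 g) carrying a transplanted Lewis lung tumor were given 23–193 kBq of the [2-14C]-labelled nucleoside in normal saline by tail vein. Animals were killed at set times. Tissue 14C was counted by liquid scintillation, after combustion or directly. Values are percent of injected dose per gram wet tissue, as mean ± standard deviation of six animals.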

Mus musculus [37] = test: Tissue distribution in BDF1 female mice bearing an implanted lewis lung tumor after intravenous injection in tumor at 0.25 h.; type: ADME, organism-based; how it was run: as §3
Mus musculus [38] = test: Tissue distribution in BDF1 female mice bearing an implanted lewis lung tumor after intravenous injection in tumor at 2 h.; type: ADME, organism-based; how it was run: as §3
Mus musculus [39] = test: Tissue distribution in BDF1 female mice bearing an implanted lewis lung tumor after intravenous injection in tumor at 24 h.; type: ADME, organism-based; how it was run: as §3
Mus musculus [40] = test: Tissue distribution in BDF1 female mice bearing an implanted lewis lung tumor after intravenous injection in bone at 2 h.; type: ADME, organism-based; how it was run: as §2
Mus musculus [41] = test: Tissue distribution in BDF1 female mice bearing an implanted lewis lung tumor after intravenous injection in muscle at 8 h.; type: ADME, organism-based; how it was run: as §1
Mus musculus [42] = test: Tissue distribution in BDF1 female mice bearing an implanted lewis lung tumor after intravenous injection in lung at 8 h.; type: ADME, organism-based; how it was run: as §1
Mus musculus [43] = test: Tissue distribution in BDF1 female mice bearing an implanted lewis lung tumor after intravenous injection in blood at 24 h.; type: ADME, organism-based; how it was run: as §2
Mus musculus [44] = test: Tissue distribution in BDF1 female mice bearing an implanted lewis lung tumor after intravenous injection in kidney at 4 h.; type: ADME, organism-based; how it was run: as §1
Mus musculus [45] = test: Tissue distribution in BDF1 female mice bearing an implanted lewis lung tumor after intravenous injection in skin at 24 h.; type: ADME, organism-based, Skin of body; how it was run: as §1

O=c1[nH]c(=O)n([C@H]2O[C@@H](CO)[C@H](O)[C@H]2F)cc1Cl
Tissue distribution (Mus musculus [1]): 1.41
Tissue distribution (Mus musculus [2]): 0.01
Tissue distribution (Mus musculus [3]): 0.43
Tissue distribution (Mus musculus [4]): 0.14
Tissue distribution (Mus musculus [5]): 0.27
Tissue distribution (Mus musculus [6]): 1.24
Tissue distribution (Mus musculus [7]): 0.36
Tissue distribution (Mus musculus [8]): 0.02
Tissue distribution (Mus musculus [9]): 1.08
Tissue distribution (Mus musculus [10]): 1.91
Tissue distribution (Mus musculus [11]): 0.41
Tissue distribution (Mus musculus [12]): 0.17
Tissue distribution (Mus musculus [13]): 0.06
Tissue distribution (Mus musculus [14]): 0.04
Tissue distribution (Mus musculus [15]): 1.56
Tissue distribution (Mus musculus [16]): 0.53
Tissue distribution (Mus musculus [17]): 0.17
Tissue distribution (Mus musculus [18]): 0.02
Tissue distribution (Mus musculus [19]): 0.06
Tissue distribution (Mus musculus [20]): 0.03
Tissue distribution (Mus musculus [21]): 1.6
Tissue distribution (Mus musculus [22]): 1.43
Tissue distribution (Mus musculus [23]): 0.02
Tissue distribution (Mus musculus [24]): 3.54
Tissue distribution (Mus musculus [25]): 1.82
Tissue distribution (Mus musculus [26]): 0.58
Tissue distribution (Mus musculus [27]): 0.06
Tissue distribution (Mus musculus [28]): 0.03
Tissue distribution (Mus musculus [29]): 0.48
Tissue distribution (Mus musculus [30]): 0.34
Tissue distribution (Mus musculus [31]): 0.06
Tissue distribution (Mus musculus [32]): 0.15
Tissue distribution (Mus musculus [33]): 0.27
Tissue distribution (Mus musculus [34]): 0.01
Tissue distribution (Mus musculus [35]): 0.07
Tissue distribution (Mus musculus [36]): 0.05
Tissue distribution (Mus musculus [37]): 2.62
Tissue distribution (Mus musculus [38]): 0.34
Tissue distribution (Mus musculus [39]): 0.03
Tissue distribution (Mus musculus [40]): 0.08
Tissue distribution (Mus musculus [41]): 0.03
Tissue distribution (Mus musculus [42]): 0.03
Tissue distribution (Mus musculus [43]): 0.01
Tissue distribution (Mus musculus [44]): 0.33
Tissue distribution (Mus musculus [45]): 0.01
